# Measurements: ChEMBL document CHEMBL2062460, “Disubstituted thiourea derivatives and their activity on CNS: synthesis and biological evaluation” (Eur J Med Chem, 2012)
# Activity calls are given as the source filed them. The calls are words filed in the database; no cut-off is given here.
# System: Staphylococcus aureus
# Experiment: Antibacterial activity against methicillin-susceptible Staphylococcus aureus clinical isolate 369/09 after 18 hrs by twofold serial agar dilution technique
# Format: functional
# Conditions: clinical isolate 369/09, 18 h
# Outline: (§1)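 Clinical isolates came from patients in Warsaw Medical University Hospitals and were classed as methicillin-susceptible or -resistant. MIC was determined by twofold serial agar dilution on Mueller–Hinton II agar (CLSI), 3.125–400 µg/mL in agar, with compounds in methanol or DMSO. Inoculum was 10^4 CFU/mL and plates were read after 18 h at 35 °C.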
row,Structure (SMILES),MIC [µg/mL]
1,S=C(Nc1ccccc1)Nc1nc[nH]n1,50

# System: Escherichia coli
# Experiment: Antibacterial activity against Escherichia coli ATCC 25922 at 400 ug/disc after 18 hrs by disc diffusion method
# Format: functional, organism-based
# Conditions: not given
# Outline: (§2)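 Disc diffusion per CLSI on Mueller–Hinton II agar; 9 mm paper discs loaded from methanol or DMSO solutions to 400 µg per disc, dried; growth inhibition zone diameter read after 18 h at 35 °C.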
row,Structure (SMILES),diameter of the inhibition zone (DIZ)
1,S=C(Nc1ccccc1)Nc1nc[nH]n1,inactive

# System: Staphylococcus epidermidis
# Experiment: Antibacterial activity against methicillin-resistant Staphylococcus epidermidis clinical isolate 315/08 after 18 hrs by twofold serial agar dilution technique
# Format: functional
# Conditions: clinical isolate 315/08, 18 h
# Outline: as §1
row,Structure (SMILES),MIC [µg/mL]
1,S=C(Nc1ccccc1)Nc1nc[nH]n1,100

# System: Staphylococcus epidermidis
# Experiment: Antibacterial activity against methicillin-resistant Staphylococcus epidermidis clinical isolate 311/08 after 18 hrs by twofold serial agar dilution technique
# Format: functional
# Conditions: clinical isolate 311/08, 18 h
# Outline: as §1
row,Structure (SMILES),MIC [µg/mL]
1,S=C(Nc1ccccc1)Nc1nc[nH]n1,100

# System: Staphylococcus aureus
# Experiment: Antibacterial activity against methicillin-resistant Staphylococcus aureus clinical isolate 277/08 after 18 hrs by twofold serial agar dilution technique
# Format: functional
# Conditions: clinical isolate 277/08, 18 h
# Outline: as §1
row,Structure (SMILES),MIC [µg/mL]
1,S=C(Nc1ccccc1)Nc1nc[nH]n1,50

# System: Micrococcus luteus
# Experiment: Antibacterial activity against Micrococcus luteus ATCC 9341 after 18 hrs by twofold serial agar dilution technique
# Format: functional
# Conditions: ATCC 9341, 18 h
row,Structure (SMILES),MIC [µg/mL]
1,S=C(Nc1ccccc1)Nc1nc[nH]n1,50

# System: Staphylococcus aureus
# Experiment: Antibacterial activity against methicillin-susceptible Staphylococcus aureus clinical isolate 338/08 after 18 hrs by twofold serial agar dilution technique
# Format: functional
# Conditions: clinical isolate 338/08, 18 h
# Outline: as §1
row,Structure (SMILES),MIC [µg/mL]
1,S=C(Nc1ccccc1)Nc1nc[nH]n1,50

# System: Staphylococcus epidermidis
# Experiment: Antibacterial activity against methicillin-resistant Staphylococcus epidermidis clinical isolate 318/08 after 18 hrs by twofold serial agar dilution technique
# Format: functional
# Conditions: clinical isolate 318/08, 18 h
# Outline: as §1
row,Structure (SMILES),MIC [µg/mL]
1,S=C(Nc1ccccc1)Nc1nc[nH]n1,50

# System: Staphylococcus aureus
# Experiment: Antibacterial activity against methicillin-resistant Staphylococcus aureus clinical isolate 309/08 after 18 hrs by twofold serial agar dilution technique
# Format: functional
# Conditions: clinical isolate 309/08, 18 h
# Outline: as §1
row,Structure (SMILES),MIC [µg/mL]
1,S=C(Nc1ccccc1)Nc1nc[nH]n1,50

# System: Staphylococcus aureus
# Experiment: Antibacterial activity against methicillin-resistant Staphylococcus aureus clinical isolate 325/09 after 18 hrs by twofold serial agar dilution technique
# Format: functional
# Conditions: clinical isolate 325/09, 18 h
# Outline: as §1
row,Structure (SMILES),MIC [µg/mL]
1,S=C(Nc1ccccc1)Nc1nc[nH]n1,50

# System: Staphylococcus aureus
# Experiment: Antibacterial activity against methicillin-resistant Staphylococcus aureus clinical isolate 376/09 after 18 hrs by twofold serial agar dilution technique
# Format: functional
# Conditions: clinical isolate 376/09, 18 h
# Outline: as §1
row,Structure (SMILES),MIC [µg/mL]
1,S=C(Nc1ccccc1)Nc1nc[nH]n1,50

# System: Staphylococcus epidermidis
# Experiment: Antibacterial activity against methicillin-resistant Staphylococcus epidermidis clinical isolate 316/08 after 18 hrs by twofold serial agar dilution technique
# Format: functional
# Conditions: clinical isolate 316/08, 18 h
# Outline: as §1
row,Structure (SMILES),MIC [µg/mL]
1,S=C(Nc1ccccc1)Nc1nc[nH]n1,100

# System: Proteus vulgaris
# Experiment: Antibacterial activity against Proteus vulgaris NCTC 4635 at 400 ug/disc after 18 hrs by disc diffusion method
# Format: functional, organism-based
# Conditions: not given
# Outline: as §2
row,Structure (SMILES),diameter of the inhibition zone (DIZ)
1,S=C(Nc1ccccc1)Nc1nc[nH]n1,inactive

# System: Staphylococcus aureus
# Experiment: Antibacterial activity against Staphylococcus aureus ATCC 25923 at 400 ug/disc after 18 hrs by disc diffusion method
# Format: functional
# Conditions: not given
# Outline: as §2
row,Structure (SMILES),diameter of the inhibition zone (DIZ)
1,S=C(Nc1ccccc1)Nc1nc[nH]n1,inactive

# System: Staphylococcus aureus
# Experiment: Antibacterial activity against Staphylococcus aureus NCTC 4163 after 18 hrs by twofold serial agar dilution technique
# Format: functional
# Conditions: NCTC 4163, 18 h
# Outline: (§3)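 Twofold serial agar dilution on Mueller–Hinton II agar, following CLSI guidelines. Compounds were dissolved in methanol or DMSO and tested at final agar concentrations of 3.125–400 µg/mL. Final inoculum was 10^4 CFU/mL.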
row,Structure (SMILES),MIC [µg/mL]
1,S=C(Nc1ccccc1)Nc1nc[nH]n1,100

# System: Candida parapsilosis
# Experiment: Antifungal activity against Candida parapsilosis ATCC 22019 at 400 ug/disc after 18 hrs by disc diffusion method
# Format: functional, organism-based
# Conditions: not given
# Outline: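 Yeasts tested by disc diffusion (CLSI) on RPMI agar with 2% glucose; 9 mm paper discs bearing 400 µg compound from methanol or DMSO solution; inhibition zone diameter read after 18 h at 35 °C.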
row,Structure (SMILES),diameter of the inhibition zone (DIZ)
1,S=C(Nc1ccccc1)Nc1nc[nH]n1,inactive

# System: Staphylococcus aureus
# Experiment: Antibacterial activity against methicillin-susceptible Staphylococcus aureus clinical isolate 261/08 after 18 hrs by twofold serial agar dilution technique
# Format: functional
# Conditions: clinical isolate 261/08, 18 h
# Outline: as §1
row,Structure (SMILES),MIC [µg/mL]
1,S=C(Nc1ccccc1)Nc1nc[nH]n1,50

# System: Bordetella bronchiseptica
# Experiment: Antibacterial activity against Bordetella bronchiseptica ATCC 4617 at 400 ug/disc after 18 hrs by disc diffusion method
# Format: functional, organism-based
# Conditions: not given
# Outline: as §2
row,Structure (SMILES),diameter of the inhibition zone (DIZ)
1,S=C(Nc1ccccc1)Nc1nc[nH]n1,inactive

# System: Bacillus cereus
# Experiment: Antibacterial activity against Bacillus cereus ATCC 11778 at 400 ug/disc after 18 hrs by disc diffusion method
# Format: functional
# Conditions: ATCC 11778, 18 h, read-out: DIZ
# Outline: as §2
row,Structure (SMILES),zone of inhibition at 400 µg/disc [mm]
1,S=C(Nc1ccccc1)Nc1nc[nH]n1,12

# System: Escherichia coli
# Experiment: Antibacterial activity against Escherichia coli ATCC 10538 at 400 ug/disc after 18 hrs by disc diffusion method
# Format: functional, organism-based
# Conditions: not given
# Outline: as §2
row,Structure (SMILES),diameter of the inhibition zone (DIZ)
1,S=C(Nc1ccccc1)Nc1nc[nH]n1,inactive

# System: Staphylococcus epidermidis
# Experiment: Antibacterial activity against methicillin-resistant Staphylococcus epidermidis clinical isolate 342/09 after 18 hrs by twofold serial agar dilution technique
# Format: functional
# Conditions: clinical isolate 342/09, 18 h
# Outline: as §1
row,Structure (SMILES),MIC [µg/mL]
1,S=C(Nc1ccccc1)Nc1nc[nH]n1,200

# System: Enterococcus hirae
# Experiment: Antibacterial activity against Enterococcus hirae ATCC 10541 at 400 ug/disc after 18 hrs by disc diffusion method
# Format: functional
# Conditions: not given
# Outline: as §2
row,Structure (SMILES),diameter of the inhibition zone (DIZ)
1,S=C(Nc1ccccc1)Nc1nc[nH]n1,inactive

# System: Staphylococcus aureus
# Experiment: Antibacterial activity against methicillin-susceptible Staphylococcus aureus clinical isolate 367/09 after 18 hrs by twofold serial agar dilution technique
# Format: functional
# Conditions: clinical isolate 367/09, 18 h
# Outline: as §1
row,Structure (SMILES),MIC [µg/mL]
1,S=C(Nc1ccccc1)Nc1nc[nH]n1,50

# System: Bacillus subtilis
# Experiment: Antibacterial activity against Bacillus subtilis ATCC 6633 at 400 ug/disc after 18 hrs by disc diffusion method
# Format: functional
# Conditions: ATCC 6633, 18 h, read-out: DIZ
# Outline: as §2
row,Structure (SMILES),zone of inhibition at 400 µg/disc [mm]
1,S=C(Nc1ccccc1)Nc1nc[nH]n1,16

# System: Staphylococcus aureus
# Experiment: Antibacterial activity against methicillin-resistant Staphylococcus aureus clinical isolate 307/08 after 18 hrs by twofold serial agar dilution technique
# Format: functional
# Conditions: clinical isolate 307/08, 18 h
# Outline: as §1
row,Structure (SMILES),MIC [µg/mL]
1,S=C(Nc1ccccc1)Nc1nc[nH]n1,50

# System: Staphylococcus aureus
# Experiment: Antibacterial activity against methicillin-susceptible Staphylococcus aureus clinical isolate 339/09 after 18 hrs by twofold serial agar dilution technique
# Format: functional
# Conditions: clinical isolate 339/09, 18 h
# Outline: as §1
row,Structure (SMILES),MIC [µg/mL]
1,S=C(Nc1ccccc1)Nc1nc[nH]n1,50

# System: Pseudomonas aeruginosa
# Experiment: Antibacterial activity against Pseudomonas aeruginosa NCTC 6749 at 400 ug/disc after 18 hrs by disc diffusion method
# Format: functional, organism-based
# Conditions: not given
# Outline: as §2
row,Structure (SMILES),diameter of the inhibition zone (DIZ)
1,S=C(Nc1ccccc1)Nc1nc[nH]n1,inactive

# System: Staphylococcus aureus
# Experiment: Antibacterial activity against methicillin-resistant Staphylococcus aureus clinical isolate 356/09 after 18 hrs by twofold serial agar dilution technique
# Format: functional
# Conditions: clinical isolate 356/09, 18 h
# Outline: as §1
row,Structure (SMILES),MIC [µg/mL]
1,S=C(Nc1ccccc1)Nc1nc[nH]n1,50

# System: Staphylococcus epidermidis
# Experiment: Antibacterial activity against methicillin-resistant Staphylococcus epidermidis clinical isolate 341/09 after 18 hrs by twofold serial agar dilution technique
# Format: functional
# Conditions: clinical isolate 341/09, 18 h
# Outline: as §1
row,Structure (SMILES),MIC [µg/mL]
1,S=C(Nc1ccccc1)Nc1nc[nH]n1,100

# System: Bacillus cereus
# Experiment: Antibacterial activity against Bacillus cereus ATCC 11778 after 18 hrs by twofold serial agar dilution technique
# Format: functional
# Conditions: ATCC 11778, 18 h
row,Structure (SMILES),MIC [µg/mL]
1,S=C(Nc1ccccc1)Nc1nc[nH]n1,100

# System: Staphylococcus epidermidis
# Experiment: Antibacterial activity against methicillin-resistant Staphylococcus epidermidis clinical isolate 377/09 after 18 hrs by twofold serial agar dilution technique
# Format: functional
# Conditions: clinical isolate 377/09, 18 h
# Outline: as §1
row,Structure (SMILES),MIC [µg/mL]
1,S=C(Nc1ccccc1)Nc1nc[nH]n1,50

# System: Staphylococcus aureus
# Experiment: Antibacterial activity against Staphylococcus aureus ATCC 6538 at 400 ug/disc after 18 hrs by disc diffusion method
# Format: functional
# Conditions: not given
# Outline: as §2
row,Structure (SMILES),diameter of the inhibition zone (DIZ)
1,S=C(Nc1ccccc1)Nc1nc[nH]n1,inactive

# System: Micrococcus luteus
# Experiment: Antibacterial activity against Micrococcus luteus ATCC 10240 at 400 ug/disc after 18 hrs by disc diffusion method
# Format: functional
# Conditions: ATCC 10240, 18 h, read-out: DIZ
# Outline: as §2
row,Structure (SMILES),zone of inhibition at 400 µg/disc [mm]
1,S=C(Nc1ccccc1)Nc1nc[nH]n1,12

# System: not listed separately
# Experiment: Cytotoxicity against human MT4 cells after 96 hrs by MTT assay
# Format: cell-based
# Conditions: not given
row,Structure (SMILES),CC50 at 96 h [µM]
1,S=C(Nc1ccccc1)Nc1nc[nH]n1,> 100

# System: Staphylococcus aureus
# Experiment: Antibacterial activity against methicillin-resistant Staphylococcus aureus clinical isolate 275/08 after 18 hrs by twofold serial agar dilution technique
# Format: functional
# Conditions: clinical isolate 275/08, 18 h
# Outline: as §1
row,Structure (SMILES),MIC [µg/mL]
1,S=C(Nc1ccccc1)Nc1nc[nH]n1,100

# System: Staphylococcus aureus
# Experiment: Antibacterial activity against Staphylococcus aureus ATCC 29213 after 18 hrs by twofold serial agar dilution technique
# Format: functional
# Conditions: ATCC 29213, 18 h
# Outline: as §3
row,Structure (SMILES),MIC [µg/mL]
1,S=C(Nc1ccccc1)Nc1nc[nH]n1,100

# System: Staphylococcus aureus
# Experiment: Antibacterial activity against methicillin-resistant Staphylococcus aureus clinical isolate 306/08 after 18 hrs by twofold serial agar dilution technique
# Format: functional
# Conditions: clinical isolate 306/08, 18 h
# Outline: as §1
row,Structure (SMILES),MIC [µg/mL]
1,S=C(Nc1ccccc1)Nc1nc[nH]n1,50
